Source: PubChem (Broad Institute)
CFTR F508del cor – correctors of CFTR F508del function in bronchial epithelial cells. CFBE cells, YFP halide quenching; stimulated with forskolin plus potentiator P3; % fluorescence drop versus neutral controls. activity (quench increase), % at 7.58 µM. 350,000 tested, 0.36% active. AID 720511;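 active means mean added fluorescence quench of at least 8% versus neutral control, with both replicates also reaching 8%; inconclusive means only one of the mean or replicate conditions met; inactive means mean below 8% and not both replicates reaching 8%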;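 further: cells transiently co-express mutant CFTR-F508del with the halide-sensitive YFP; corrector assay measuring rescue of mutant channel to the surface after 24 h compound exposure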
PGC1a acetyl inh – lowers PGC1a acetylation signal in U2OS cells | AlphaScreen anti-acetyl-lysine; with virally co-expressed GCN5 acetyltransferase | inhibition, % at 15.6 µM | 350,000 tested, 0.17% active;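 active means every replicate shows inhibition of at least 40%; inconclusive means mean inhibition at least 40% but some replicate below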;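 further: 0% = neutral control wells and 100% = positive control wells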
ARNT-TACC3 inh – disrupts binding between human ARNT and TACC3 | AlphaScreen His-ARNT PAS-B/GST-TACC3 binding, luminescence; TACC3 fragment carries E629A point mutation | inhibition, % at 9.99 µM | 390,000 tested, 0.66% active;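 active means mean inhibition of replicates at least 50% and at least half of replicates each reaching 50%; inconclusive means half or more replicates reach 50% but mean below 50%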;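 further: 0% = complete ARNT plus TACC3 wells and 100% = ARNT alone without TACC3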
miR122 inh – inhibitors of miR-122 in Huh7 cells | Huh7 miR-122 Renilla luciferase sensor, 48 h; neutral wells = 0, positive control = 100 | activation (reporter increase), % at 12.5 µM | 340,000 tested, 0.3% active | AID 602342;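 active means mean replicate activation score at least 90 and every replicate individually at or above 90; inconclusive means only one of the two criteria met; inactive means neither criterion met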;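 further: higher luciferase means less miR-122 activity so hits act as miR-122 inhibitors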
CAL PDZ FP-1 – blocks peptide binding to the human CAL PDZ domain; 300,000 tested, 0.92% active; Q9HD26; AID 602252; purified CAL PDZ, TMR-peptide fluorescence polarization, 1 h; inhibition, % at 24.9 µM;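 active means mean inhibition of at least 30% with at least half of replicates also reaching 30%; inconclusive means no clear call, values can overlap the other calls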;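 further: 0% = DMSO neutral control and 100% = excess unlabeled competitor peptide PRC23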
CAL PDZ FP-2 – inhibitors of human CAL PDZ peptide binding; purified CAL PDZ, TMR-peptide fluorescence polarization, 1 h; inhibition, % at 20 µM; 330,000 tested, 0.02% active; AID 504414;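 active means highest replicate inhibition of at least 40%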;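 further: plate controls were DMSO neutral control wells for no effect and unlabeled competitor peptide control wells for full effect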
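Assay system – tagged CAL PDZ protein CerCALP, purified · Timing – 1 h at RT · Compound – single point, 20 µM · Measured by – fluorescence polarization from S- and P-plane intensities, G-factor corrected · Evaluation – inhibition from polarization loss · Probe or stimulus – TMR reporter peptide T*-PRC34 · Buffer or medium – pH 7.4 phosphate-saline buffer, reducing agent, detergent, IgG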
* marks the source's active call; other numbers are inactive results; ? = inconclusive; / = not tested or not shown; + = active, no number; ! = repeats disagree; [ ] = remark or other dose. Hits are enriched below; roughly 1.7% of the tested compounds scored in any of these assays.

SMILES | CFTR F508del cor | PGC1a acetyl inh | ARNT-TACC3 inh | miR122 inh | CAL PDZ FP-1 | CAL PDZ FP-2
O=C(N/N=C/c1c(O)n(Cc2ccccc2)c(=O)[nH]c1=O)c1ccncc1 | 0 | -7 | / | -1 | / | /
COc1cc2c(c(OC)c1OC)-c1ccc(O)c(=O)cc1C(NC(C)=O)CC2 (centres undefined) | -2 | -10 | -10 | 97* | -3 | -2
CC(=O)OC1CC2OC3C=C(C)CCC3(C)C1(C)C21CO1 (centres undefined) | -9 | 87* | / | -14 | / | /
COC(=O)[C@@H]1[C@@H](CO)[C@@H]2Cn3c(ccc(-c4ccc(F)cc4)c3=O)[C@H]1N2C(=O)c1ccccc1F | 2 | -5 | -10 | 2[16.7 µM] | / | /
COC(=O)C1=C(C(=O)OC)SC2(S1)C(C(=O)OC)=C(C(=O)OC)Sc1c2ssc1=O | -2 | / | 68* | / | -5 | -1
Cc1ccccc1-c1ccc([C@H]2[C@@H](CO)N3CCCCN(C(=O)Cc4ccccn4)C[C@@H]23)cc1 | -1 | -5 | -1 | 27[16.7 µM] | / | /
CCCN1[C@@H]2c3ccc(-c4ccc(F)cc4)c(=O)n3C[C@H]1[C@H](CO)[C@H]2C(=O)OC | 2 | -5 | -5 | -1[16.7 µM] | / | /
OC[C@@H]1[C@@H]2c3ccccc3NC[C@@H]2N1Cc1cccnc1 | 1 | 9 | 6 | 7[16.7 µM] | / | /
COC(=O)[C@H]1[C@H](CO)[C@H]2Cn3c(ccc(-c4ccccc4)c3=O)[C@@H]1N2C(=O)c1ccccc1F | -1 | / | -2 | 0[16.7 µM] | / | /
CCCNC(=O)N1[C@@H]2Cn3c(ccc(-c4ccccc4OC)c3=O)[C@H]1[C@@H](C(=O)OC)[C@@H]2CO | 2 | / | 5 | 1[16.7 µM] | / | /
O=C(N/N=C\C1C(=O)NC(=S)N(c2ccccc2)C1=O)c1ccc(O)cc1 (centres undefined) | 1 | 8 | 72* | 1 | 0 | 0
COc1cc(/C=C2\C(=O)NC(=O)N(c3ccccc3)C2=O)c([N+](=O)[O-])cc1OC | 0 | 4 | 2 | / | 0 | 46*
C[C@]12CCC(OC(=O)CCC(=O)O)CC1=CCC1C2CC[C@]2(C)C(=O)CCC12 (some centres undefined) | -1 | -4 | -5 | -6 | -2 | -1
C=CC1CN2CCC1CC2C(OC(C)=O)c1ccnc2ccc(OC)cc12 (centres undefined) | -1 | / | -3 | / | 58* | -1
CCOP(=O)(OCC)C(O)c1ccc(N(C)C)cc1 (centres undefined) | -1 | 8 | -2 | / | 30* | -1
O=C(O)[C@H]1[C@H](CO)[C@H]2Cn3c(ccc(-c4ccc(F)cc4)c3=O)[C@@H]1N2CC1CCCC1 | -3 | 4 | / | / | / | /
COCCO[C@H]1CC[C@@]2(C)C(=CCC3C2CC[C@@]2(C)C3CC[C@]2(C)O)C1 (some centres undefined) | 8.7* | 3 | -29 | 2 | -21 | -3
CCC(C)N1C(=O)/C(=C\c2cc3c4c(c2)CCCN4CCC3)C(=O)NC1=S (centres undefined) | / | -2 | 6 | -11 | 65* | 0
COc1ccc(NP(=O)(Oc2ccc(Cl)cc2)Oc2ccc(Cl)cc2)cc1OC | -2 | -10 | / | 136* | -3 | 1
CC[C@H]1CN2CCC1C[C@@H]2[C@H](O)c1ccnc2ccc(OC)cc12 (some centres undefined) | -2 | 10 | 6 | -4 | 5 | -1
CN1CC[C@@]2(C)c3cc(O)ccc3N(C)[C@@H]12 | -5 | 23 | 47*! | -4 | 2 | 1
Cc1ccc(OP(=O)(Nc2cccc(C)c2)Oc2ccc(C)cc2)cc1 | -2 | -13 | -2 | 187* | -4 | 0
CC1CCC/C=C/C2CC(O)CC2C(O)/C=C/C(=O)O1 (centres undefined) | / | 73* | 31 | -23 | -4 | -2
COC(=O)[C@H]1[C@H](CO)[C@H]2Cn3c(ccc(C4=CCCCC4)c3=O)[C@@H]1N2CC1CC1 | / | / | -3 | / | / | /
CC1=C2C[C@H]3[C@@H](CC=C4C[C@@H](O)CC[C@@]43C)[C@@H]2CC[C@]12O[C@@H]1C[C@H](C)CN[C@@H]1C2C (some centres undefined) | -2 | -1 | / | / | / | /
SMILES | CFTR F508del cor | PGC1a acetyl inh | ARNT-TACC3 inh | miR122 inh | CAL PDZ FP-1 | CAL PDZ FP-2
COc1ccccc1CN1[C@H](CO)[C@H](c2ccccc2)C12CN(C(=O)Cc1ccccc1)C2 | 0 | 3 | / | / | / | /
Cc1ccc(CS(=O)(=O)CCC(=O)N2CCC3(CC2)OCCO3)cc1 | / | 44* | -23 | / | 0 | -3
Cc1nc2c(=O)n(C)c(=O)nc-2n(C)n1 | / | 78* | 19 | -24 | -6 | 0
C/C=C/c1ccc(C2[C@@H]3CN(C(=O)C4CC4)C[C@H]2N3)cc1 (some centres undefined) | 0 | 1 | / | / | / | /
CC(=O)O[C@H]1C[C@@H]2OC3C=C(C)CCC3(C)[C@@]1(C)[C@@]21CO1 (some centres undefined) | 0 | 84* | -2 | -4 | 1 | -1
COC(=O)[C@H]1[C@H](CO)[C@H]2Cn3c(ccc(-c4ccccc4F)c3=O)[C@@H]1N2 | / | / | 0 | / | / | /
CCOC(=O)[C@@H]1[C@@H]2NC(=O)N(C)[C@@]1(C)Oc1ccccc12 | 2 | 2 | -3 | / | / | /
O=C(O)[C@@H]1[C@@H](CO)[C@@H]2Cn3c(ccc(-c4ccccc4)c3=O)[C@H]1N2C(=O)C1CCCCC1 | -2 | 10 | -6 | -8[16.7 µM] | / | /
COC(=O)[C@@H]1[C@@H](CO)[C@@H]2Cn3c(cccc3=O)[C@H]1N2CCc1ccccc1 | / | / | -3 | / | / | /
CNc1ccc2nc3ccccc3[n+](C)c2c1 | -3 | / | 68* | -3 | 27 | 13
CCn1nc(-c2ccccc2)nc2c(=O)n(C)c(=O)nc1-2 | / | -4 | -40 | -3 | -4 | 1
C[C@H]1CCC[C@@H](O)CCC/C=C/c2cc(O)cc(O)c2C(=O)O1 | / | / | 6 | 2 | / | -3
C=Cc1cc(OC)c2c(c1)c(=O)oc1c2cc(OC)c2c(O)ccc(C3OC(C)C(O)C(C)(O)C3O)c21 (centres undefined) | 18* | -1 | 19 | -8 | -2 | -1
Cc1ccc(C[n+]2c(-c3ccc(C)cc3)cc(-c3ccc(C)cc3)cc2-c2ccc(C)cc2)cc1 | / | 67* | 14 | 4 | -4 | -1
O=C(Cc1ccccn1)N1CCCCN2[C@H](CO)[C@@H](c3ccc(-c4ccc(F)cc4)cc3)[C@H]2C1 | 6 | 13 | 4 | 5[16.7 µM] | / | /
O=[N+]([O-])c1ccc(Nc2ccccc2)cc1 | 3 | -1 | 3 | -3 | -3 | -1
Cc1ccc(-c2cc(-c3ccc(C)cc3)[n+](-c3ccc(C(=O)O)cc3)c(-c3ccc(C)cc3)c2)cc1 | -1 | -3 | 1 | 0 | -42 | -4
O=C1NC(=O)C(=Cc2ccc(OCCOc3ccc([N+](=O)[O-])cc3)cc2)C(=O)N1 | -1 | 4 | + | / | 3 | 0
O=C1CNC[C@H]2[C@@H](c3ccc(Br)cc3)[C@@H](CO)N12 | -3 | 0 | / | / | / | /
